Data published in ChEMBL document CHEMBL1142536, “Synthesis of triazole-linked beta-C-glycosyl dimers as inhibitors of PTP1B” (Bioorg Med Chem, 2008).

Assays:
[1] = target: T1, Tyrosine-protein phosphatase non-receptor type 1 (Homo sapiens, UniProt P18031); experiment: Inhibition of human recombinant PTP1B catalytic domain
T1 sequence (P18031 whole entry): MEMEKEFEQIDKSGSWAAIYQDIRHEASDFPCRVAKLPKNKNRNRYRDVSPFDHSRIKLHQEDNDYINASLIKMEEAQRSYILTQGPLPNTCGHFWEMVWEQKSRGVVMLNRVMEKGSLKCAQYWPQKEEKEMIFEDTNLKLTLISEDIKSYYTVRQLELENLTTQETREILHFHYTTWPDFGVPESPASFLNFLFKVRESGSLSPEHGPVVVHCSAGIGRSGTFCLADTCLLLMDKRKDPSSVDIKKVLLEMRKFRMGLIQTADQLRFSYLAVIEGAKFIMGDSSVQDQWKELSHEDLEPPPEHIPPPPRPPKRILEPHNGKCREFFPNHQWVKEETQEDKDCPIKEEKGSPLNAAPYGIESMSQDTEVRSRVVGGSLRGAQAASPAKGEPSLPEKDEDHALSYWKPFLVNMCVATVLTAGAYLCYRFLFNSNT
Procedure, shortened: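 Recombinant human PTP1B catalytic domain, 30 nM, with 2 mM pNPP substrate in 50 mM MOPS pH 6.5 at 30 °C. pNP release read continuously at 405 nm for 2 min. Initial rate comes from the early linear part of the curve. Inhibitors diluted around the estimated IC50. IC50 from nonlinear fit of % inhibition vs [I] with a Hill coefficient term.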

[2] = target: T2, Tyrosine-protein phosphatase non-receptor type 1 (Homo sapiens) (UniProt P18031); experiment: Inhibition of human recombinant PTP1B catalytic domain at 20 ug/mL
T2 sequence (whole entry): T1 sequence (P18031 whole entry)
Procedure, shortened: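 Human PTP1B catalytic domain (recombinant) hydrolysing 2 mM pNPP in 50 mM MOPS pH 6.5 at 30 °C. pNP formation followed at 405 nm for 2 min. Initial rate taken from the early linear region. Compounds tested at 20 µg/mL. Result given as percent inhibition.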

Structure (SMILES)	IC50 [1] [nM]	inhibition [2] [%]
CC(=O)O[C@H]1[C@@H](OC(C)=O)[C@@H](Cn2cc(COC(=O)c3cccc(C(=O)OCc4cn(C[C@H]5O[C@@H](C6=CC(=O)c7ccccc7C6=O)[C@H](OC(C)=O)[C@@H](OC(C)=O)[C@H]5OC(C)=O)nn4)c3)nn2)O[C@@H](C2=CC(=O)c3ccccc3C2=O)[C@@H]1OC(C)=O	–	0.8
COc1cc([C@@H]2O[C@H](CN3C=C(COC(=O)c4cccc(C(=O)OCC5=CN(C[C@H]6O[C@@H](c7cc(OC)c8ccccc8c7OC)[C@H](OC(C)=O)[C@@H](OC(C)=O)[C@H]6OC(C)=O)NN5)c4)NN3)[C@H](OC(C)=O)[C@H](OC(C)=O)[C@H]2OC(C)=O)c(OC)c2ccccc12	–	7.5
COc1cc([C@@H]2O[C@H](CN3C=C(COC(=O)c4cccc(C(=O)OCC5=CN(C[C@H]6O[C@@H](c7cc(OC)c8ccccc8c7OC)[C@H](OC(C)=O)[C@@H](OC(C)=O)[C@@H]6OC(C)=O)NN5)c4)NN3)[C@@H](OC(C)=O)[C@H](OC(C)=O)[C@H]2OC(C)=O)c(OC)c2ccccc12	–	12.5
CC(=O)OC[C@H]1O[C@@H](C2=CC(=O)C=CC2=O)[C@H](OC(C)=O)[C@@H](OC(C)=O)[C@@H]1OC(C)=O	4850	–

Next, values leading:

IC50 [1] [nM]	inhibition [2] [%]	Structure (SMILES)
620	95.8	O=C1C=CC(=O)C([C@@H]2O[C@H](Cn3cc(COC(=O)c4cccc(C(=O)OCc5cn(C[C@H]6O[C@@H](C7=CC(=O)C=CC7=O)[C@H](OC(=O)c7ccccc7)[C@@H](OC(=O)c7ccccc7)[C@@H]6OC(=O)c6ccccc6)nn5)c4)nn3)[C@@H](OC(=O)c3ccccc3)[C@H](OC(=O)c3ccccc3)[C@H]2OC(=O)c2ccccc2)=C1
720	95.5	O=C1C=CC(=O)C([C@@H]2O[C@H](Cn3cc(COC(=O)c4cccc(C(=O)OCc5cn(C[C@H]6O[C@@H](C7=CC(=O)C=CC7=O)[C@H](OC(=O)c7ccccc7)[C@@H](OC(=O)c7ccccc7)[C@H]6OC(=O)c6ccccc6)nn5)c4)nn3)[C@H](OC(=O)c3ccccc3)[C@H](OC(=O)c3ccccc3)[C@H]2OC(=O)c2ccccc2)=C1
880	98.5	COc1ccc(OC)c([C@@H]2O[C@H](Cn3cc(COC(=O)c4cccc(C(=O)OCc5cn(C[C@H]6O[C@@H](c7cc(OC)ccc7OC)[C@H](OC(=O)c7ccccc7)[C@@H](OC(=O)c7ccccc7)[C@H]6OC(=O)c6ccccc6)nn5)c4)nn3)[C@H](OC(=O)c3ccccc3)[C@H](OC(=O)c3ccccc3)[C@H]2OC(=O)c2ccccc2)c1
870	97.8	COc1ccc(OC)c([C@@H]2O[C@H](Cn3cc(COC(=O)c4cccc(C(=O)OCc5cn(C[C@H]6O[C@@H](c7cc(OC)ccc7OC)[C@H](OC(=O)c7ccccc7)[C@@H](OC(=O)c7ccccc7)[C@@H]6OC(=O)c6ccccc6)nn5)c4)nn3)[C@@H](OC(=O)c3ccccc3)[C@H](OC(=O)c3ccccc3)[C@H]2OC(=O)c2ccccc2)c1
–	8.5	CC(=O)O[C@@H]1[C@@H](OC(C)=O)[C@H](C2=CC(=O)c3ccccc3C2=O)O[C@H](Cn2cc(COC(=O)c3cccc(C(=O)OCc4cn(C[C@H]5O[C@@H](C6=CC(=O)c7ccccc7C6=O)[C@H](OC(C)=O)[C@@H](OC(C)=O)[C@@H]5OC(C)=O)nn4)c3)nn2)[C@H]1OC(C)=O
